Measurements collected from several papers.
Compare with care: the assays were run in different laboratories.
Cell line: A549
Effect on: cell growth or viability

O=C(Cn1cc(COc2ncnc3[nH]cnc23)nn1)Nc1ccc(O)cc1 — IC50 (MTT): 26 µM
O=C(Nc1cccc(F)c1)Nc1nc2cc(-c3ccc4ncn(CCN5CCOCC5)c(=O)c4c3)ccc2s1 — IC50 (MTT; 72 h): > 20 µM
OC1CCN(c2ccc(/C=N/NC(=S)Nc3ccc(F)cc3)cc2)CC1 — IC50 (MTT; 24 h): 2.81 µM
COc1ccc(NC(=O)Nc2nc3cc(-c4ccc5ncn(CCN(C)C)c(=O)c5c4)ccc3s2)cc1 — IC50 (MTT; 72 h): 5.46 µM
CCCCn1cnc2ccc(-c3ccc(NC(=O)NCC)nc3)cc2c1=O — IC50 (CCK-8; 72 h): > 10 µM
O=C(N[C@@H](CSCc1ccccc1)C(=O)NO)c1ccccc1 — IC50 (MTT; 48 h): 201 µM
O=C(Nc1cccc(F)c1)Nc1nc2cc(-c3ccc4ncn(Cc5ccccc5)c(=O)c4c3)ccc2s1 — IC50 (MTT; 72 h): 3.49 µM
O=C(C=Cc1cccs1)c1ccc(OCCCOc2ccc(C(=O)C=Cc3cccs3)cc2)cc1 — IC50 (MTT; 48 h): 115 µM
CC(C)CNC(=S)N/N=C/c1ccc(N2CCC(O)CC2)cc1 — IC50 (MTT; 24 h): 1.5 µM
Fc1ccc(NC(=S)N/N=C/c2cccc3cc4ccccc4nc23)cc1 — IC50 (MTT; 48 h): > 50 µM
CCCCCC(=O)Nc1ccc(-c2ccc3ncn(Cc4ccccc4)c(=O)c3c2)cn1 — IC50 (CCK-8; 72 h): > 10 µM
COc1ccc(CNc2ccc(C(=O)O)cc2)cc1 — IC50 (resazurin; 72 h): > 100 µM
CC(C)CNC(=S)N/N=C/c1cccc2cc3ccccc3nc12 — IC50 (MTT; 48 h): > 50 µM
Cc1ccc(NC(=O)Nc2ccc(-c3ccc4ncn(Cc5ccccc5)c(=O)c4c3)cn2)cc1 — IC50 (CCK-8; 72 h): > 10 µM
COc1cc([C@@H]2c3cc4c(cc3[C@@H](O[C@@H]3O[C@@H]5CO[C@@H](C)O[C@H]5[C@H](O)[C@H]3O)[C@H]3COC(=O)[C@H]23)OCO4)cc(OC)c1O — IC50 (SRB; 72 h): 0.3 µM
COc1cccc2c1C(=O)c1c(O)c3c(c(O)c1C2=O)C[C@@](O)(C(=O)CO)C[C@@H]3O[C@H]1C[C@H](N)[C@H](O)[C@H](C)O1 — IC50 (MTT; 48 h): 5.95 µM
Cc1cc(NS(=O)(=O)c2ccc(NC(=O)/C(C#N)=C/c3ccc(N4CCCCC4)cc3)cc2)no1 — IC50 (MTT; 48 h): 36.4 µM
CC(C)[C@@H]1NC(=O)[C@@H](Cc2c[nH]cn2)NC(=O)[C@H]([C@@H](C)O)NC(=O)[C@@H](CCCN)NC(=O)[C@H](Cc2ccccc2)NC(=O)[C@@H](Cc2ccccc2)NC1=O — IC50 (ATP luminescence): 55.8 µM
CCCCn1cnc2ccc(-c3ccc(NC(=O)C4CCCC4)nc3)cc2c1=O — IC50 (CCK-8; 72 h): 4.58 µM
CC(C)CCn1cnc2ccc(-c3ccc4sc(NC(=O)Nc5ccc(F)cc5)nc4c3)cc2c1=O — IC50 (MTT; 72 h): 2.39 µM
CN1CCc2c(c3ccccc3n2Cc2ccc(C(=O)NO)cc2)C1 — IC50 (CCK-8; 48 h): 27.8 µM
Cc1ccccc1NC(=O)Nc1ccc(-c2ccc3ncn(Cc4ccccc4)c(=O)c3c2)cn1 — IC50 (CCK-8; 72 h): 0.98 µM
CN(C)C(=O)Nc1nc2ccc(Br)cc2c(=O)n1-c1ccccc1 — IC50 (MTT; 48 h): 31.1 µM
CCNC(=O)Nc1nc2cc(-c3ccc4ncn(Cc5ccccc5)c(=O)c4c3)ccc2s1 — IC50 (MTT; 72 h): 11 µM
NNc1nc2c(Cl)cc(Cl)cc2c(=O)n1-c1ccccc1 — IC50 (MTT; 48 h): > 200 µM
CC(=O)c1c(O)c2ccccc2oc1=O — IC50 (MTT; 48 h): 29.2 µM
NS(=O)(=O)c1ccc(-n2nc(C(=O)NN3C(=O)c4ccccc4C3=O)cc2-c2ccccc2)cc1 — IC50 (fluorescence; 48 h): 33.5 µM
CCCCn1cnc2ccc(-c3ccc(NC(=O)Nc4ccc(C)cc4)nc3)cc2c1=O — IC50 (CCK-8; 72 h): > 10 µM
OC1CCN(c2ccc(/C=N/NC(=S)NCc3ccccc3)cc2)CC1 — IC50 (MTT; 24 h): 4.25 µM
O=C(O)c1ccc(NCc2ccc(Br)cc2)cc1 — IC50 (resazurin; 72 h): > 100 µM
CCCCC(=O)Nc1ccc(-c2ccc3ncn(CC#N)c(=O)c3c2)cn1 — IC50 (CCK-8; 72 h): > 10 µM
COc1cccc(CNc2ccc(C(=O)O)cc2)c1OC — IC50 (resazurin; 72 h): > 100 µM
O=C(Nc1nc2cc(-c3ccc4ncn(Cc5ccccc5)c(=O)c4c3)ccc2s1)c1ccccc1 — IC50 (MTT; 72 h): > 20 µM
COc1cccc2c1C(=O)c1c(O)c3c(c(O)c1C2=O)C[C@@](O)(C(=O)CO)C[C@@H]3O[C@H]1C[C@H](N)[C@H](O)[C@H](C)O1 — IC50 (MTT): 3.87 µg/mL
Cc1ccc(C(C)C)c(OC2=C(Cl)C(=O)c3ccccc3C2=O)c1 — IC50 (MTT; 24 h): 40 µg/mL
NS(=O)(=O)c1ccc(-n2nc(C(=O)NN=Cc3cccnc3)cc2-c2ccccc2)cc1 — IC50 (fluorescence; 48 h): 24.6 µM
O=C(Nc1ccc(F)cc1)Nc1nc2cc(-c3ccc4ncn(CCC5CCCCC5)c(=O)c4c3)ccc2s1 — IC50 (MTT; 72 h): 9.1 µM
CCCCC(=O)Nc1cc(C)c(-c2ccc3ncn(CCC)c(=O)c3c2)cn1 — IC50 (CCK-8; 72 h): > 10 µM
C(=N\Nc1cc(N/N=C/c2cccc3cccnc23)ncn1)/c1cccc2cccnc12 — IC50 (MTT; 48 h): 14.8 µM
NNc1nc2c(Cl)cc(Cl)cc2c(=O)n1-c1ccc(F)cc1 — IC50 (MTT; 48 h): 80 µM
CC(C)[C@@H]1NC(=O)[C@@H](CCCNC(=N)N)NC(=O)[C@H]([C@@H](C)O)NC(=O)[C@@H](CCCN)NC(=O)[C@H](Cc2ccccc2)NC(=O)[C@@H](Cc2ccc(O)cc2)NC1=O — IC50 (ATP luminescence): > 100 µM
COc1cccc2c1C(=O)c1c(O)c3c(c(O)c1C2=O)C[C@@](O)(C(=O)CO)C[C@@H]3O[C@H]1C[C@H](N)[C@H](O)[C@H](C)O1 — IC50 (MTT; 72 h): 0.52 µM
O=C(O)c1ccc(NCc2cccc(O)c2O)cc1 — IC50 (resazurin; 72 h): 90.7 µM
C[C@@H]1C[C@H]2[C@@H]3CCC4=CC(=O)C=C[C@]4(C)[C@@]3(F)[C@@H](O)C[C@]2(C)[C@@]1(O)C(=O)CO — IC50 (MTT; 48 h): 348 µM
